Results reported in ChEMBL document CHEMBL1131450, “Synthesis and antitumor evaluation of 2,5-disubstituted-indazolo[4, 3-gh]isoquinolin-6(2H)-ones (9-aza-anthrapyrazoles)” (J Med Chem, 1998).
≈ marks a conversion by molar mass, not a printed value.

How the values were obtained:
LoVo/Dx (Homo sapiens) = test: cells
LoVo [1] = test: Resistance index measured as the ratio of IC50 of LoVo/Dx cell line to that of LoVo cell line.; assay type: functional, Homo sapiens
LoVo [2] = test: In vitro cytotoxicity on human colon adenocarcinoma (LoVo ) tumor cell line.; assay type: functional, cell-based
MX1 [3] = test: In vivo antitumor activity was measured on MX-1 human mammary carcinoma cells. TWI%=tumor weight inhibition. Optimal dose 24 mg/kg/day.; assay type: functional
P388 [4] = assay type: functional, Mus musculus
P388 [5] = test: In vivo antitumor activity was measured on systemic P388 murine leukemia cells. Maximum tested dose 40 mg/kg/day.; assay type: functional, Mus musculus
Outline: (§1)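 CD2F1 male mice given 10⁶ P388 leukemia cells iv (day 0); drug given iv on days 1, 4 and 7. Survival expressed as T/C% = median survival time of treated / median survival of controls × 100, reported at optimal dose (mg/kg/day) or maximum tested dose.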

MX1 [6] = test: In vivo antitumor activity was measured on MX-1 human mammary carcinoma cells. TWI%=tumor weight inhibition. Maximum tested dose 90 mg/kg/day.; assay type: functional
P388 [7] = test: In vivo antitumor activity was measured on systemic P388 murine leukemia cells. Optimal dose 4 mg/kg/day.; assay type: functional, Mus musculus
Outline: as §1

MX1 [8] = test: In vivo antitumor activity was measured on MX-1 human mammary carcinoma cells. TWI%=tumor weight inhibition. Optimal dose 9 mg/kg/day.; assay type: functional
P388 [9] = test: In vivo antitumor activity was measured on systemic P388 murine leukemia cells. Optimal dose 120 mg/kg/day.; assay type: functional, Mus musculus
Outline: as §1

MX1 [10] = test: In vivo antitumor activity was measured on MX-1 human mammary carcinoma cells. TWI%=tumor weight inhibition. Optimal dose 130 mg/kg/day.; assay type: functional
MX1 [11] = test: In vivo antitumor activity was measured on MX-1 human mammary carcinoma cells. TWI%=tumor weight inhibition. Optimal dose 1.3 mg/kg/day.; assay type: functional
P388 [12] = test: In vivo antitumor activity was measured on systemic P388 murine leukemia cells. Optimal dose 13 mg/kg/day.; assay type: functional, Mus musculus
Outline: as §1

P388 [13] = test: In vivo antitumor activity was measured on systemic P388 murine leukemia cells. Toxic deaths observed at dose 18 mg/kg/day.; assay type: functional, Mus musculus
MX1 [14] = test: In vivo antitumor activity was measured on MX-1 human mammary carcinoma cells. TWI%=tumor weight inhibition. Optimal dose 8 mg/kg/day.; assay type: functional
P388 [15] = test: In vivo antitumor activity was measured on systemic P388 murine leukemia cells. Maximum tested dose 3 mg/kg/day.; assay type: functional, Mus musculus
Outline: as §1

MX1 [16] = test: In vivo antitumor activity was measured on MX-1 human mammary carcinoma cells. TWI%=tumor weight inhibition. Optimal dose 27 mg/kg/day.; assay type: functional
P388 [17] = test: In vivo antitumor activity was measured on systemic P388 murine leukemia cells. Optimal dose 24 mg/kg/day.; assay type: functional, Mus musculus
Outline: as §1

MX1 [18] = test: In vivo antitumor activity was measured on MX-1 human mammary carcinoma cells. TWI%=tumor weight inhibition. Optimal dose 60 mg/kg/day.; assay type: functional
P388 [19] = test: In vivo antitumor activity was measured on systemic P388 murine leukemia cells. Optimal dose 1.5 mg/kg/day.; assay type: functional, Mus musculus
Outline: as §1

P388 [20] = test: In vivo antitumor activity was measured on systemic P388 murine leukemia cells. Maximum tested dose 18 mg/kg/day.; assay type: functional, Mus musculus
Outline: as §1

MX1 [21] = test: In vivo antitumor activity was measured on MX-1 human mammary carcinoma cells. TWI%=tumor weight inhibition. Optimal dose 18 mg/kg/day.; assay type: functional
MX1 [22] = test: In vivo antitumor activity was measured on MX-1 human mammary carcinoma cells. TWI%=tumor weight inhibition. Optimal dose 40 mg/kg/day.; assay type: functional
MX1 [23] = test: In vivo antitumor activity was measured on MX-1 human mammary carcinoma cells. TWI%=tumor weight inhibition. Optimal dose 120 mg/kg/day.; assay type: functional
MX1 [24] = test: In vivo antitumor activity was measured on MX-1 human mammary carcinoma cells. TWI%=tumor weight inhibition. Optimal dose 13 mg/kg/day.; assay type: functional
P388 [25] = test: In vivo antitumor activity was measured on systemic P388 murine leukemia cells. Optimal dose 7.5 mg/kg/day.; assay type: functional, Mus musculus
Outline: as §1

MX1 [26] = test: Antitumor activity was measured on MX-1 human mammary carcinoma cells. TWI%=tumor weight inhibition. Optimal dose at 40 mg/kg/day; assay type: functional
P388 [27] = test: In vivo antitumor activity was measured on systemic P388 murine leukemia cells. Optimal dose at 40 mg/kg/day; assay type: functional, Mus musculus
Outline: as §1

P388 [28] = test: In vivo antitumor activity was measured on systemic P388 murine leukemia cells. Maximum tested dose 20 mg/kg/day.; assay type: functional, Mus musculus
Outline: as §1

IC50 (LoVo/Dx (Homo sapiens))	Compound	RI (LoVo [1])	IC50 (LoVo [2])	other results
2 µg/mL (≈ 5.1 µM)	CN(C)CCCn1nc2c3c(c(NCCN(C)C)ccc31)C(=O)c1ccncc1-2	8.3	0.24 µg/mL (≈ 0.611 µM)	TWI (MX1 [3]): 55%; T/C (P388 [4]): 270%
2.13 µg/mL (≈ 5.43 µM)	CN(C)CCCNc1ccc2c3c(nn2CCN(C)C)-c2cnccc2C(=O)c13	6.4	0.33 µg/mL (≈ 0.841 µM)	T/C (P388 [5]): 138%; TWI (MX1 [6]): 141%
0.83 µg/mL (≈ 2.04 µM)	CCN(CC)CCNc1ccc2c3c(nn2CCN(C)C)-c2cnccc2C(=O)c13	2.2	0.37 µg/mL (≈ 0.91 µM)	T/C (P388 [7]): 175%; TWI (MX1 [8]): 35%
> 100 µg/mL	O=C1c2ccncc2-c2nn(CCNCCO)c3ccc(NCCN(CCO)CCO)c1c23		> 100 µg/mL	T/C (P388 [9]): 111%; TWI (MX1 [10]): 45%
3.78 µg/mL (≈ 10.4 µM)	CNCCNc1ccc2c3c(nn2CCN(C)C)-c2cnccc2C(=O)c13	126	0.03 µg/mL (≈ 0.0823 µM)	TWI (MX1 [11]): 68%; T/C (P388 [12]): 262%
0.39 µg/mL (≈ 0.932 µM)	CN(C)CCn1nc2c3c(c(NCCN4CCCCC4)ccc31)C(=O)c1ccncc1-2	1.1	0.35 µg/mL (≈ 0.836 µM)	T/C (P388 [15]): 113%; TWI (MX1 [3]): 6%
> 100 µg/mL	NCCn1nc2c3c(c(NCCNCCO)ccc31)C(=O)c1ccncc1-2	>61	1.63 µg/mL (≈ 4.45 µM)	TWI (MX1 [16]): 62%; T/C (P388 [17]): 194%
> 100 µg/mL	CN(C)CCNCCNc1ccc2c3c(nn2CCN(C)C)-c2cnccc2C(=O)c13	>31	3.2 µg/mL (≈ 7.59 µM)	T/C (P388 [5]): 133%; TWI (MX1 [18]): 25%
3.14 µg/mL (≈ 8.96 µM)	CNCCNc1ccc2c3c(nn2CCNC)-c2cnccc2C(=O)c13	78	0.04 µg/mL (≈ 0.114 µM)	T/C (P388 [19]): 167%
> 100 µg/mL	CN(C)CCn1nc2c3c(c(NCCN4CCNCC4)ccc31)C(=O)c1ccncc1-2	21	4.83 µg/mL (≈ 11.5 µM)	T/C (P388 [20]): 113%; TWI (MX1 [21]): 14%
13.6 µg/mL (≈ 38.7 µM)	CN(C)CCn1nc2c3c(c(NCCO)ccc31)C(=O)c1ccncc1-2	42.5	0.32 µg/mL (≈ 0.911 µM)	TWI (MX1 [22]): 97%; T/C (P388 [5]; in the assay text read “Maximum tested dose 12 mg/kg/day” for “Maximum tested dose 40 mg/kg/day”): 167%
> 100 µg/mL	CN(C)CCn1nc2c3c(c(NCCn4ccnc4)ccc31)C(=O)c1ccncc1-2	>91	1.1 µg/mL (≈ 2.74 µM)	TWI (MX1 [23]): 70%; T/C (P388 [5]): 150%
15.4 µg/mL (≈ 47.8 µM)	NCCNc1ccc2c3c(nn2CCN)-c2cnccc2C(=O)c13	18	0.86 µg/mL (≈ 2.67 µM)	TWI (MX1 [24]): 70%; T/C (P388 [25]): 194%
> 100 µg/mL	O=C1c2ccncc2-c2nn(CCNCCO)c3ccc(NCCNCCO)c1c23	>22	4.5 µg/mL (≈ 11 µM)	TWI (MX1 [26]): 89%; T/C (P388 [27]): 165%
> 100 µg/mL	CN(C)CCn1nc2c3c(c(NCCNS(C)(=O)=O)ccc31)C(=O)c1ccncc1-2	>24	4.1 µg/mL (≈ 9.57 µM)	T/C (P388 [28]): 111%; TWI (MX1 [18]): 90%

Compound	IC50 (LoVo/Dx (Homo sapiens))	RI (LoVo [1])	IC50 (LoVo [2])	other results
CN(C)CCn1nc2c3c(c(NCCCN)ccc31)C(=O)c1ccncc1-2	12.5 µg/mL (≈ 34.3 µM)	7.6	1.65 µg/mL (≈ 4.53 µM)	T/C (P388 [13]): 125%; TWI (MX1 [14]): 73%
